Reference: ChEMBL document CHEMBL1781892, “Microwave assisted synthesis and structure-activity relationship of 4-hydroxy-N'-[1-phenylethylidene]-2H/2-methyl-1,2-benzothiazine-3-carbohydrazide 1,1-dioxides as anti-microbial agents” (2011)

Legend:
[1] = tested on: Aspergillus flavus; experiment: Antifungal activity against Aspergillus flavus using 1 x 10^5 spore/100 uL assessed as 99.5% fungal killing of original inoculum after 72 hrs by microdilution method; assay type: functional
[2] = tested on: Trichoderma viride; experiment: Antifungal activity against Trichoderma viride using 1 x 10^5 spore/100 uL after 72 hrs by microdilution method; assay type: functional
[3] = tested on: Staphylococcus aureus; experiment: Antibacterial activity against Staphylococcus aureus using 1 x 10^4 CFU/ml inoculum after 24 hrs by microdilution method; assay type: functional
[4] = tested on: Curvularia australiensis; experiment: Antifungal activity against Drechslera australiensis using 1 x 10^5 spore/100 uL after 72 hrs by microdilution method; assay type: functional
[5] = tested on: Aspergillus fumigatus; experiment: Antifungal activity against Aspergillus fumigatus using 1 x 10^5 spore/100 uL assessed as 99.5% fungal killing of original inoculum after 72 hrs by microdilution method; assay type: functional
[6] = Antifungal activity against Trichoderma reesei using 1 x 10^5 spore/100 uL assessed as 99.5% fungal killing of original inoculum after 72 hrs by microdilution method; assay type: functional
[7] = tested on: Bacillus thuringiensis; experiment: Antibacterial activity against Bacillus thuringiensis using 1 x 10^4 CFU/ml inoculum after 24 hrs by microdilution method; assay type: functional
[8] = tested on: Pseudomonas aeruginosa; experiment: Antibacterial activity against Pseudomonas aeruginosa using 1 x 10^4 CFU/ml inoculum after 24 hrs by microdilution method; assay type: functional
[9] = tested on: Escherichia coli; experiment: Antibacterial activity against Escherichia coli using 1 x 10^4 CFU/ml inoculum after 24 hrs by microdilution method; assay type: functional
[10] = tested on: Trichoderma viride; experiment: Antifungal activity against Trichoderma viride using 1 x 10^5 spore/100 uL assessed as 99.5% fungal killing of original inoculum after 72 hrs by microdilution method; assay type: functional
[11] = tested on: Curvularia australiensis; experiment: Antifungal activity against Drechslera australiensis using 1 x 10^5 spore/100 uL assessed as 99.5% fungal killing of original inoculum after 72 hrs by microdilution method; assay type: functional
[12] = tested on: Aspergillus fumigatus; experiment: Antifungal activity against Aspergillus fumigatus using 1 x 10^5 spore/100 uL after 72 hrs by microdilution method; assay type: functional
[13] = Antifungal activity against Trichoderma reesei using 1 x 10^5 spore/100 uL after 72 hrs by microdilution method; assay type: functional
Procedure, shortened: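 Spores washed from malt agar cultures with sterile 0.85% saline plus 0.1% Tween 80, adjusted to about 1.0×10^5 per 100 µl well. Compounds from a 1 mg/ml DMSO stock were serially diluted in malt broth with inoculum in 96-well plates and incubated 72 h at 28 °C. MIC is the lowest concentration with no visible growth under a binocular microscope. DMSO served as negative control.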

[14] = tested on: Bacillus cereus; experiment: Antibacterial activity against Bacillus cereus using 1 x 10^4 CFU/ml inoculum after 24 hrs by microdilution method; assay type: functional
[15] = tested on: Aspergillus niger; experiment: Antifungal activity against Aspergillus niger using 1 x 10^5 spore/100 uL assessed as 99.5% fungal killing of original inoculum after 72 hrs by microdilution method; assay type: functional
[16] = tested on: Aspergillus flavus; experiment: Antifungal activity against Aspergillus flavus using 1 x 10^5 spore/100 uL after 72 hrs by microdilution method; assay type: functional
[17] = tested on: Bacillus subtilis; experiment: Antibacterial activity against Bacillus subtilis using 1 x 10^4 CFU/ml inoculum after 24 hrs by microdilution method; assay type: functional
[18] = tested on: Salmonella typhi; experiment: Antibacterial activity against Salmonella typhi using 1 x 10^4 CFU/ml inoculum after 24 hrs by microdilution method; assay type: functional, Salmonella enterica subsp. enterica serovar Typhi
[19] = tested on: Aspergillus niger; experiment: Antifungal activity against Aspergillus niger using 1 x 10^5 spore/100 uL after 72 hrs by microdilution method; assay type: functional

| SMILES | MFC [1] [×10⁻² umol] | MIC [2] [×10⁻² umol] | MIC [3] [×10⁻² umol] | MIC [4] [×10⁻² umol] | MFC [5] [×10⁻² umol] | MFC [6] [×10⁻² µmol] | MIC [7] [×10⁻² umol] | MIC [8] [×10⁻² umol] | MIC [9] [×10⁻² umol] | MFC [10] [×10⁻² umol] | MFC [11] [×10⁻² umol] | MIC [12] [×10⁻² umol] | MIC [13] [×10⁻² µmol] | MIC [14] [×10⁻² umol] | MFC [15] [×10⁻² umol] | MIC [16] [×10⁻² umol] | MIC [17] [×10⁻² umol] | MIC [18] [×10⁻² umol] | MIC [19] [×10⁻² umol] |
| --- | --- | --- | --- | --- | --- | --- | --- | --- | --- | --- | --- | --- | --- | --- | --- | --- | --- | --- | --- |
| COc1ccc(/C(C)=N/NC(=O)C2=C(O)c3ccccc3S(=O)(=O)N2C)cc1 | 170 | 79.2 | 26.3 | 80 | 149.5 | 158 | 7.8 | 29.2 | 27.9 | 158.4 | 159.9 | 77.6 | 78.9 | 7.9 | 180.7 | 86.1 | 7.6 | 32.4 | 87.2 |
| C/C(=N\NC(=O)C1=C(O)c2ccccc2S(=O)(=O)N1C)c1ccccc1O | >200 | >100 | 17.7 | >100 | >200 | > 200 | 4 | 20.2 | 19.6 | >200 | >200 | >100 | > 100 | 4 | >200 | >100 | 4.2 | 22.3 | >100 |
| C/C(=N\NC(=O)C1=C(O)c2ccccc2S(=O)(=O)N1C)c1ccc(N)cc1 | 166.3 | 71.1 | 20.4 | 69.8 | 151.6 | 136 | 6.3 | 24.3 | 22.4 | 142 | 133.7 | 73.6 | 68 | 6.2 | 167 | 82.9 | 6.2 | 27.5 | 83.7 |
| COc1ccc(/C(C)=N/NC(=O)C2=C(O)c3ccccc3S(=O)(=O)N2)cc1 | 169.3 | 80.5 | 26.7 | 81.1 | 153.6 | 160 | 7.8 | 29.3 | 27.8 | 158.8 | 159.6 | 77.7 | 79.9 | 7.8 | 179.5 | 86.2 | 7.5 | 32.7 | 87.3 |
| C/C(=N\NC(=O)C1=C(O)c2ccccc2S(=O)(=O)N1C)c1ccc(F)cc1F | 149.4 | 72.1 | 27.6 | 72.1 | 140.1 | 130 | 8 | 30.5 | 28.9 | 143 | 144.2 | 69.6 | 68.4 | 7.5 | 143.6 | 76.3 | 7.8 | 33.1 | 76.5 |
| C/C(=N\NC(=O)C1=C(O)c2ccccc2S(=O)(=O)N1)c1ccc(I)cc1 | 179.8 | 71.3 | 28.2 | 74 | 159.2 | 134 | 9.4 | 30.9 | 29.5 | 139.7 | 145.8 | 82 | 70.3 | 9.1 | 166.1 | 89.9 | 9.5 | 33.4 | 91.5 |
| C/C(=N\NC(=O)C1=C(O)c2ccccc2S(=O)(=O)N1C)c1ccc(O)cc1 | >200 | >100 | 18.9 | >100 | >200 | > 200 | 5 | 22.1 | 21 | >200 | >200 | >100 | > 100 | 4.6 | >200 | >100 | 4.8 | 25.1 | >100 |
| COc1cccc(/C(C)=N/NC(=O)C2=C(O)c3ccccc3S(=O)(=O)N2C)c1 | 188.9 | 80.5 | 24.1 | 81.7 | 168.2 | 159 | 7.8 | 26.8 | 25.6 | 160.4 | 154.8 | 85.7 | 79.6 | 7 | 190 | 92.6 | 7.7 | 29.4 | 90.1 |
| C/C(=N\NC(=O)C1=C(O)c2ccccc2S(=O)(=O)N1)c1ccc(N)cc1 | 175.9 | 71.3 | 20.5 | 70 | 150.1 | 138 | 6.1 | 24.5 | 22.9 | 142.8 | 129.5 | 74 | 70.3 | 6.2 | 177.5 | 82.9 | 6 | 27.7 | 83.8 |
